{
  "source": "paper PMC2824925",
  "about": "(Clinical pharmacology and therapeutics, 2009)",
  "key": {"[1]": {"assay": "Plasma pharmacokinetics of repeat-dose intravenous micafungin in young infants", "format": "in vivo, human", "conditions": "for AUC(0-t): log-linear method; for Vd: Vdss/wt", "in_short": "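Infants aged >48 h to day of life 120 with suspected candidaemia or invasive candidiasis got test compound by 1-h IV infusion every 24 h. Blood samples (50–100 μl; ≤500 μl total, away from infusion site) were taken around the day-4 dose: pre-dose, end of infusion, and 2–4, 8–12 and 20–24 h. Plasma was measured by LC-MS/MS (LLOQ 0.05 μg/ml). Analysis was non-compartmental: CLss = dose/AUC0–24, AUC by log-linear method, observed Tmax.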"}, "[2]": {"assay": "Safety and tolerability of repeat-dose micafungin in young infants", "format": "in vivo, human", "in_short": "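Multicentre open-label study: 7 mg/kg/day (≥1,000 g) or 10 mg/kg/day (<1,000 g) by 1-h IV infusion every 24 h for 4–5 days. Safety set: infants given ≥1 dose. Physical exams, haematology, serum chemistry and vital signs were taken at screening (≤72 h pre-dose) and until 72 h after the last dose. Investigators graded AEs for severity and drug relationship; treatment-emergent AEs counted through 72 h post-dose.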"}, "[3]": {"conditions": "infants weighing > 1,000 g, single dose 0.75, 1.5 or 3.0 mg/kg; cited from earlier work"}, "[4]": {"conditions": "adults, cited from earlier work"}, "[5]": {"conditions": "febrile neutropenic pediatric patients, Phase I; cited from earlier work"}, "[6]": {"conditions": "overall (7 and 10 mg/kg/day groups), day 4, n=12"}},
  "note": "Entries after “also recorded” stand apart in the source; their conditions may differ. *1 amine or outer side, *2 acyl side, *3 side chain or, on linkers, in order; H or OH if unused. Where a SMILES comes first, the peptide text is derived from it. Bridges are numbered along the chain shown (N, C = ends). [ ]: non-standard residue; d: D form. The star is where a group is joined. hTyr(3S-OH,4S-OH,3'-OSO3H) = N[C@H](C(=O)O)[C@H](O)[C@@H](O)c1ccc(O)c(OS(=O)(=O)O)c1; Orn(4R-OH,5R-OH) = O=C([C@H](C[C@@H](O)[C@@H](O)N[*:3])N[*:1])[*:2]; Pro(3S-OH,4S-Me) = C[C@H]1CN[C@H](C(=O)O)[C@H]1O; X1 = CCCCCOc1ccc(-c2cc(-c3ccc(C(=O)*)cc3)no2)cc1; Gln(3R-OH) = NC(=O)C[C@@H](O)[C@H](N)C(=O)O; Hyp = O=C(O)[C@@H]1C[C@@H](O)CN1",
  "data": [
    {"compound": "CCCCCOc1ccc(-c2cc(-c3ccc(C(=O)N[C@H]4C[C@@H](O)[C@@H](O)NC(=O)[C@@H]5[C@@H](O)[C@@H](C)CN5C(=O)[C@H]([C@H](O)CC(N)=O)NC(=O)[C@H]([C@H](O)[C@@H](O)c5ccc(O)c(OS(=O)(=O)O)c5)NC(=O)[C@@H]5C[C@@H](O)CN5C(=O)[C@H]([C@@H](C)O)NC4=O)cc3)no2)cc1", "note": "[micafungin] (X1-[Orn(4R-OH,5R-OH)]T[Hyp][hTyr(3S-OH,4S-OH,3'-OSO3H)][Gln(3R-OH)][Pro(3S-OH,4S-Me)]; lactam 1-C)", "values": [
      {"measurement": "Median total body clearance adjusted for weight, lower in infants ≥ 1,000 g than in infants < 1,000 g", "setting": "[1]; 7 mg/kg/day (≥ 1,000 g) vs 10 mg/kg/day (< 1,000 g)", "value": 21, "unit": "%"},
      {"measurement": "AUC0–24 of a single infant (highest observed)", "setting": "[1]; 7 mg/kg/day group, subject 4, weight 4.5 kg, single infant", "value": 643.2, "unit": "µg·h/mL"},
      {"measurement": "CLss/wt, median (range)", "setting": "[1]; 7 mg/kg/day, IV, day 4, infants ≥ 1,000 g, n=6", "value": "0.4 (0.2–0.6) ml/min/kg"},
      {"measurement": "Tmax, median (range)", "setting": "[1]; 10 mg/kg/day, 1-h IV infusion, day 4, infants < 1,000 g, n=6", "value": "1.1 (1.0–1.1) h"},
      {"measurement": "CLss/wt, median (range)", "setting": "[1]; 10 mg/kg/day, IV, day 4, infants < 1,000 g, n=6", "value": "0.6 (0.4–0.8) ml/min/kg"},
      {"measurement": "CLss, median (range)", "setting": "[1]; 10 mg/kg/day, IV, day 4, infants < 1,000 g, n=6, dose/AUC0–24", "value": "0.4 (0.2–0.5) ml/min"},
      {"measurement": "AUC(0-t)", "setting": "[1]; human, plasma, iv, 7 mg/kg/day, AUC0–24, mean (SD), 7 mg/kg/day, 1-h IV infusion, day 4, infants ≥ 1,000 g, n=6, plasma, SD", "value": 308, "unit": "µg·h/mL"},
      {"measurement": "AUC(0-t)", "setting": "[1]; human, plasma, iv, 7 mg/kg/day, AUC0–24, median (range), 7 mg/kg/day, 1-h IV infusion, day 4, infants ≥ 1,000 g, n=6, plasma", "value": 258, "unit": "µg·h/mL"},
      {"measurement": "clearance", "setting": "[1]; human, plasma, iv, 7 mg/kg/day, CLss, mean (SD), 7 mg/kg/day, IV, day 4, infants ≥ 1,000 g, n=6, dose/AUC0–24, SD", "value": 0.9, "unit": "mL/min"},
      {"measurement": "clearance", "setting": "[1]; human, plasma, iv, 7 mg/kg/day, CLss, median (range), 7 mg/kg/day, IV, day 4, infants ≥ 1,000 g, n=6, dose/AUC0–24", "value": 0.7, "unit": "mL/min"},
      {"measurement": "clearance", "setting": "[1]; human, plasma, iv, 7 mg/kg/day, CLss/wt, mean (SD), 7 mg/kg/day, IV, day 4, infants ≥ 1,000 g, n=6, SD", "value": 0.4, "unit": "mL/min/kg"},
      {"measurement": "clearance", "setting": "[1]; human, plasma, iv, 7 mg/kg/day, CLss/wt, median (range), 7 mg/kg/day, IV, day 4, infants ≥ 1,000 g, n=6", "value": 0.45, "unit": "mL/min/kg"},
      {"measurement": "Vd", "setting": "[1]; human, plasma, iv, 7 mg/kg/day, mean (SD), 7 mg/kg/day, IV, day 4, infants ≥ 1,000 g, n=6, SD", "value": 0.391, "unit": "L/kg"},
      {"measurement": "Vd", "setting": "[1]; human, plasma, iv, 7 mg/kg/day, median (range), 7 mg/kg/day, IV, day 4, infants ≥ 1,000 g, n=6", "value": 0.341, "unit": "L/kg"},
      {"measurement": "AUC(0-t)", "setting": "[1]; human, plasma, iv, 10 mg/kg/day, AUC0–24, median (range), 10 mg/kg/day, 1-h IV infusion, day 4, infants < 1,000 g, n=6, plasma", "value": 291, "unit": "µg·h/mL"},
      {"measurement": "clearance", "setting": "[1]; human, plasma, iv, 10 mg/kg/day, CLss, mean (SD), 10 mg/kg/day, IV, day 4, infants < 1,000 g, n=6, dose/AUC0–24, SD", "value": 0.4, "unit": "mL/min"},
      {"measurement": "clearance", "setting": "[1]; human, plasma, iv, 10 mg/kg/day, CLss/wt, mean (SD), 10 mg/kg/day, IV, day 4, infants < 1,000 g, n=6, SD", "value": 0.6, "unit": "mL/min/kg"},
      {"measurement": "clearance", "setting": "[1]; human, plasma, iv, 10 mg/kg/day, CLss/wt, median (range), 10 mg/kg/day, IV, day 4, infants < 1,000 g, n=6", "value": 0.57, "unit": "mL/min/kg"},
      {"measurement": "Vd", "setting": "[1]; human, plasma, iv, 10 mg/kg/day, mean (SD), 10 mg/kg/day, IV, day 4, infants < 1,000 g, n=6, SD", "value": 0.51, "unit": "L/kg"},
      {"measurement": "Vd", "setting": "[1]; human, plasma, iv, 10 mg/kg/day, median (range), 10 mg/kg/day, IV, day 4, infants < 1,000 g, n=6", "value": 0.543, "unit": "L/kg"},
      {"measurement": "AUC(0-t)", "setting": "[1]; human, plasma, iv, AUC0–24, mean (SD), overall (7 and 10 mg/kg/day groups), day 4, n=12, plasma, SD", "value": 308, "unit": "µg·h/mL"},
      {"measurement": "AUC(0-t)", "setting": "[1]; human, plasma, iv, AUC0–24, median (range), overall (7 and 10 mg/kg/day groups), day 4, n=12, plasma", "value": 275, "unit": "µg·h/mL"},
      {"measurement": "clearance", "setting": "[1]; human, plasma, iv, CLss/wt, mean (SD), overall (7 and 10 mg/kg/day groups), day 4, n=12, SD", "value": 0.5, "unit": "mL/min/kg"},
      {"measurement": "Tmax", "setting": "[1]; human, plasma, iv, Tmax, mean (SD), overall (7 and 10 mg/kg/day groups), day 4, n=12, SD", "value": 1.2, "unit": "h"},
      {"measurement": "Vd", "setting": "[1]; human, plasma, iv, mean (SD), overall (7 and 10 mg/kg/day groups), day 4, n=12, SD", "value": 0.45, "unit": "L/kg"},
      {"measurement": "Vd", "setting": "[1]; human, plasma, iv, median (range), overall (7 and 10 mg/kg/day groups), day 4, n=12", "value": 0.503, "unit": "L/kg"},
      {"measurement": "CLss/wt, median (range)", "setting": "[1]; [6]", "value": "0.5 (0.2–0.8) ml/min/kg"},
      {"measurement": "Tmax, median (range)", "setting": "[1]; [6]", "value": "1.1 (1.0–2.1) h"},
      {"measurement": "Allergic or histamine-like reactions, infusion-related toxicity, nephrotoxicity or hepatotoxicity", "setting": "[2]; 7 and 10 mg/kg/day", "value": "no instances"},
      {"measurement": "Changes in AST and ALT from baseline to post-treatment", "setting": "[2]; 7 and 10 mg/kg/day", "value": "minimal"},
      {"measurement": "Renal toxicity / changes in hematology parameters", "setting": "[2]; 7 and 10 mg/kg/day", "value": "no evidence of renal toxicity or significant changes in hematology parameters"},
      {"measurement": "Infants with AEs irrespective of causality", "setting": "[2]; 7 and 10 mg/kg/day IV, ≥ 4 days, 12/13 infants", "value": 92.3, "unit": "%"},
      {"measurement": "Deaths / discontinuations because of an AE", "setting": "[2]; 7 and 10 mg/kg/day, 13 infants", "value": "No deaths occurred in this study and no patients withdrew prematurely from the study because of an AE; also recorded: No deaths or discontinuations from treatment occurred"},
      {"measurement": "Tolerability", "setting": "[2]; doses of up to 10 mg/kg/day IV, ≥ 4 days, young infants", "value": "well tolerated"},
      {"measurement": "Infants with serious AEs", "setting": "[2]; four infants of 13, two in each treatment group", "value": 30.8, "unit": "%"},
      {"measurement": "Micafungin clearance rate", "setting": "[3]", "value": 0.65, "unit": "mL/min/kg"},
      {"measurement": "Average AUC", "setting": "[4]; 150-mg dose", "value": 166.7, "unit": "µg·h/mL"},
      {"measurement": "AUC values well tolerated", "setting": "[4]", "value": "< 600", "unit": "µg·h/mL"},
      {"measurement": "Micafungin clearance in children 2–8 years relative to children ≥ 9 years of age", "setting": "[5]", "value": "1.5–2.0 times higher"}
    ]}
  ]
}
